# The whole screen tested about 330,000 compounds, of which about 780 (0.24%) were called active. Shown is part of a subset that was picked to be rich in actives. A number with no mark means an inactive call.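 How the source made its calls: active means activation factor of at least 2 at 20 µM; inactive means the rest.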
# Tested on: intestinal alkaline phosphatase [Mus musculus]
# Assay: activators of mouse IAP, primary screen, biochemical, luminescence, uHTS (AID 2805)
# Details: muIAP, CDP-Star luminescence, 30 min, at 10 µM, stronger effect = higher value
# Outline: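 also added = chemiluminescent substrate CDP-Star | test system = mouse IAP enzyme | signal = chemiluminescence readout | compound = DMSO-dissolved test compounds | incubation = 30 min at room temperature | benchmarks = DMSO wells, no-enzyme wells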
row,Compound,activation factor
1,O=C1NC(=O)C(C/C=C/c2ccccc2)C(=O)N1,0.991
2,Cc1cc(C)cc(NC(=S)NC2CC3CCCC(C2)N3Cc2cccs2)c1 (stereo not given),5.54 (active)
3,N#CC1=C(N)Oc2c(c(=O)oc3ccccc23)C1c1ccccc1OC(=O)c1cccs1 (stereo not given),0.989
4,C=CCn1c(O)c(/C=N/N2CCOCC2)c(=O)[nH]c1=S,1.03
5,O=C1C2(Cl)C3(Cl)C4(Cl)C(Cl)(Cl)C5(Cl)C3(Cl)C1(Cl)C5(Cl)C24Cl (stereo not given),"0.917 [1 = vehicle-only enzyme signal, 0 = enzyme-free wells]"

# From PubChem BioAssay AID2805 (Sanford-Burnham Center for Chemical Genomics, 2010)
